These results are taken from ChEMBL document CHEMBL4665761, “Optimizing the Benefit/Risk of Acetyl-CoA Carboxylase Inhibitors through Liver Targeting” (J Med Chem, 2020).

As usually defined, the Cmax is the highest concentration seen after dosing. As a reminder, the half-life is the time needed for the level to fall by half in the phase considered. A word on the inhibition in vivo: it is the share of the control response that was lost under treatment. Broadly, the pIC50 is −log10 of the IC50, conventionally taken in molar units. The AUC(0-t) is exposure summed from dosing to a finite time, without extrapolation to infinity. The fraction unbound is the share of the substance not bound to proteins or other matrix.

pIC50: −log10 of the molar value. Values after ≈ are worked out from the molar mass of the structure shown.

A short description of series [1]: Cmax in Wistar-Hannover rat plasma at 4 mg/kg, po and measured up to 24 hrs by LC/MS-MS analysis. The arrangement: route oral, dose 4 mg/kg, time <=24. It is filed as ADME, organism-based.
The nature of series [2]: Half life in Wistar-Hannover rat plasma at 4 mg/kg, po and measured up to 24 hrs by LC/MS-MS analysis. The class given is ADME, organism-based.
The nature of series [3]: Drug uptake in Wistar-Hannover rat liver at 30 mg/kg, po after 6 hrs by LC/MS-MS analysis. The class given is ADME, organism-based. The conditions noted are these: read-out: Drug uptake. The method, boiled down:
(§1)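 Male Wistar-Hannover rats, n = 2 or 3, given an oral suspension in 0.5% methyl cellulose with 0.1% Tween 80; one compound was dosed as the HCl salt. Total plasma and liver concentrations were measured 6 h post-dose. Kp = liver/plasma total concentration. Kpu,u uses fu values from equilibrium dialysis.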

In series [4] the target is T1, OATP1B1 (Homo sapiens, UniProt Q9Y6L6).
T1 sequence (Q9Y6L6 whole entry): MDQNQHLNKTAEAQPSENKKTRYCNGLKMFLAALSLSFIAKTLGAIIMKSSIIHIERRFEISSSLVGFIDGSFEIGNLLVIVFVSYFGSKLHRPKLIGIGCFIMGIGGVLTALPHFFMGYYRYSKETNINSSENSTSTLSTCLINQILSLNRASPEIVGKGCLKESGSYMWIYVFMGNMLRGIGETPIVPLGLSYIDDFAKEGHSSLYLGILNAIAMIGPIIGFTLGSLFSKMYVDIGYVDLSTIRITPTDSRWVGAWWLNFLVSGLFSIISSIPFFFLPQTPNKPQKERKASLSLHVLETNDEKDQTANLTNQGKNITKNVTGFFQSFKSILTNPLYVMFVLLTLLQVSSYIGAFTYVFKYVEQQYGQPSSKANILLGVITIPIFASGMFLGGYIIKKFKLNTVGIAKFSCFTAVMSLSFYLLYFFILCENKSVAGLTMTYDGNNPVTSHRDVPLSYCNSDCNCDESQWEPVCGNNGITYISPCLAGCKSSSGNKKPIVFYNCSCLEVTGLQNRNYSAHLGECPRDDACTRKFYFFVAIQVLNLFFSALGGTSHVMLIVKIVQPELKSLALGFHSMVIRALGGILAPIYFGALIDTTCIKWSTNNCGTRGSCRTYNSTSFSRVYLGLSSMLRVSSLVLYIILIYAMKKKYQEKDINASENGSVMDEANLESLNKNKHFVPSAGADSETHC
In words: Substrate activity at human OATP1B1 stably expressed in HEK293 cells assessed as ratio of total to passive cellular uptake at 1 uM incubated for 5 mins by LC/MS-MS analysis. It is filed as ADME, cell-based. To be noted: HEK293 cells stably expressing human OATP1B1. The method, boiled down: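 Transfected versus parental HEK293 cells exposed at 1 µM for 5 min at 37 °C. Ratio is total (transfected) over passive (parental) uptake; >2 denotes substrate.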

Series [5] in a line: Inhibition of DNL in cynomolgus monkey assessed as fructose-induced DNL level at 10 mg/kg, po after 9 hrs relative to control. To be noted: Macaca fascicularis. It is filed as functional. The method in brief: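 Male cynomolgus macaques were fasted overnight and enriched with plasma D2O, then given a single 10 mg/kg PO dose. Fructose was given orally every 30 min from t = 0, with a banana at hours 2 and 3. Deuterium incorporation into plasma TG palmitate was followed over 9 h, n = 12, mean ± SEM, versus vehicle.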

Series [6] can be described thus: Inhibition of DNL in Sprague-Dawley rat assessed as reduction in DNL level in bone marrow at 300 mg/kg, po pretreated with 1 hr followed by [14C]-acetate treatment and measured after 1 hr relative to control. It is filed as functional. The conditions noted are these: time 2 hrs. The method in brief: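 Sprague-Dawley rats given single oral doses of 0.03–300 mg/kg in 0.5% methyl cellulose vehicle, n = 16 per dose. Read-out is incorporation of 14C-acetate into lipids in liver, bone marrow and lung, measured at 2 h post-dose relative to vehicle. Data are mean ± SEM. EC50 is reported with a 95% confidence interval.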

A short description of series [7]: Unbound plasma concentration in Sprague-Dawley rat at 300 mg/kg, po. The class given is ADME, organism-based. To be noted: in vivo. The method, boiled down: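 Sprague-Dawley rats given a single oral dose in 0.5% methyl cellulose vehicle. Unbound plasma concentration measured at 300 mg/kg.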
Another series relates to TK6. In words: Genotoxicity in human TK6 cells by micronucleus test. The class given is toxicity, cell-based. The method, boiled down: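 In vitro micronucleus assay in Chinese hamster ovary or TK6 cells, run with and without metabolic activation by aroclor-induced rat liver S9 fraction plus NADPH.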
The nature of series [8]: Genotoxicity in Salmonella typhimurium TA100 by Ames test. The class given is toxicity. The conditions noted are these: salmonella enterica subsp. enterica serovar typhimurium. The method in brief: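 Ames test in Salmonella strains TA98, TA100, TA1535 and TA1537, run with and without aroclor-induced rat liver S9 plus NADPH.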
(In general: The Ames test uses bacterial strains that need an amino acid and regain growth without it when mutated back.)

A further series has as its target Cytochrome P450 1A2 (Homo sapiens, UniProt P05177). In words: Activation of CYP1A2 in human hepatocytes at 0.5 to 200 uM. It is filed as ADME, cell-based, Hepatocyte. To be noted: dose 0.5-200 µM.
Series [9] concerns the target UDP-glucuronosyltransferase 1A4 (Homo sapiens, UniProt P22310). Briefly: Inhibition of UGT1A4 in human liver microsomes incubated for 30 mins in presence of UDPGA by LC-MS/MS analysis. It is filed as ADME.
Another series deals with Acetyl-CoA carboxylase 1 (Homo sapiens, UniProt Q13085). In words: Uncompetitive inhibition of human ACC1 incubated for 15 mins in presence of ATP by Line weaver-Burk plot analysis. The method, boiled down: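 Radioenzymatic assay with purified ACC isozymes, measuring [14C]-bicarbonate incorporation into [14C]-malonyl-CoA. Mode of inhibition taken from substrate concentration-dependence experiments varying ATP or carbonate. IC50 dose-response run at saturating ATP.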

Series [10] is described as follows: Thermodynamic solubility of the compound at pH 7.4 after 24 hrs. The conditions noted are these: buffer, read-out: Therm_solubility. It is filed as physicochemical.
Series [11] is described as follows: AUC (0 to 24 hrs) in cynomolgus monkey plasma at 1 mg/kg, iv and measured up to 72 hrs by LC/MS-MS analysis. The class given is ADME, organism-based, Macaca fascicularis. The arrangement: route intravenous, dose 1 mg/kg, time <=72. The method in brief:
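Cynomolgus monkeys received an IV solution of the tris salt in 2% N-methylpyrrolidone and 98% sulfobutylether-β-cyclodextrin (12.5%) in 50 mM TRIS buffer, pH 8.0. AUC0–24 came from plasma concentration–time data by the linear trapezoidal rule, averaged for n = 2.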

Series [12] can be described thus: Drug uptake in Wistar-Hannover rat liver at 10 mg/kg, po after 6 hrs by LC/MS-MS analysis. It is filed as ADME, organism-based. The conditions noted are these: read-out: Drug uptake. The method in brief:
as §1

Series [13] in a line: Drug uptake in Wistar-Hannover rat assessed as plasma concentration at 10 mg/kg, po after 6 hrs by LC/MS-MS analysis. The class given is ADME, organism-based. The method in brief: as §1
The nature of series [14]: Fraction unbound in monkey liver by equilibrium dialysis method. It is filed as ADME, tissue-based, Macaca mulatta. To be noted: rhesus monkey. The method in brief:
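Fraction unbound in plasma and liver tissue was determined by equilibrium dialysis.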

Series [15] addresses T1, OATP1B1. In words: Substrate activity at human OATP1B1 stably expressed in HEK293 cells assessed as ratio of total to passive cellular uptake at 1 to 3 uM incubated for 0.5 to 4 mins by LC/MS-MS analysis. The class given is ADME, cell-based. To be noted: HEK293 cells stably expressing human OATP1B1, dose 1-3 µM, time 0.5-4 min. The method in brief:
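Stably transfected HEK293 cells and wild-type parental cells, cultured to confluency in DMEM with 10% heat-inactivated FBS and 5 µg/mL blasticidin. Uptake at 1–3 µM in HBSS/20 mM HEPES pH 7.4, 37 °C, 0.5–4.0 min. Cells washed in ice-cold buffer, lysed in MeOH, quantified by LC-MS/MS and normalized to protein. Ratio is transfected/parental uptake; >2 denotes substrate.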

Cytochrome P450 1A2, sequence (P05177 whole entry): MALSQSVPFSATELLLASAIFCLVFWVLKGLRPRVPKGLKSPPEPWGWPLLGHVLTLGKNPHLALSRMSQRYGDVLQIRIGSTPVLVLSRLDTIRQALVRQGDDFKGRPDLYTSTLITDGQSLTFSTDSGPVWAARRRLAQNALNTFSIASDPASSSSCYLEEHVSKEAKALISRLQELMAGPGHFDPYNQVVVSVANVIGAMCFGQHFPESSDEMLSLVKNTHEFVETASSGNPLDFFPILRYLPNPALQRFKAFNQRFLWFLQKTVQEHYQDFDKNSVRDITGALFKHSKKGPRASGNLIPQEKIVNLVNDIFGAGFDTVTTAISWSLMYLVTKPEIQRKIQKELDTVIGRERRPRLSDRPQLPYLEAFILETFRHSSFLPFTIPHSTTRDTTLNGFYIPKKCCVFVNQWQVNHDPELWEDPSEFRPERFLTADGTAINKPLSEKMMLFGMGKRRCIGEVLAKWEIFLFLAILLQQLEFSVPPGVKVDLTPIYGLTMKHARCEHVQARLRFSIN
UDP-glucuronosyltransferase 1A4, sequence (P22310 whole entry): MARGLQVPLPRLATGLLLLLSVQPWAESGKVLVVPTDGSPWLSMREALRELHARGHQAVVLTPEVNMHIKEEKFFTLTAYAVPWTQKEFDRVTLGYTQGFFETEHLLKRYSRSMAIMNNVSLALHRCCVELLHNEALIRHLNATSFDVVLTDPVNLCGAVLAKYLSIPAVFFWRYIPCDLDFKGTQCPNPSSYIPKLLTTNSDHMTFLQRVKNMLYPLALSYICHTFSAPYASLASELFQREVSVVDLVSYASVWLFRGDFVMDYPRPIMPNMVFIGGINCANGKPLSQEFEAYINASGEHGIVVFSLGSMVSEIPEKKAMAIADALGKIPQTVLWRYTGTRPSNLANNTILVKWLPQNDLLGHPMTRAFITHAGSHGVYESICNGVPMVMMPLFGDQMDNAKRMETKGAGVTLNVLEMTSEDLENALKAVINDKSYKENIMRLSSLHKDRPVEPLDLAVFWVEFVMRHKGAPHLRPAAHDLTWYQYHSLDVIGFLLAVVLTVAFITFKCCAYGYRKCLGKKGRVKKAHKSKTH

Turning to `COc1cc(C(=O)N2CCC3(CC2)CC(=O)c2nn(C(C)(C)C)cc2O3)cc(-c2ccc(C(=O)O)cc2)n1`, the highest level in [1] (Cmax) was 53.9 ng/mL. The half-life in [2] is 342 min. Also, in [3], the concentration at 6 h was 38100 ng/mL. Moreover, the uptake ratio at 5 min, 1 µM on OATP1B1 [4] came to 5.

As to `COc1cc(C(=O)N2CCC3(CC2)CC(=O)c2c(cnn2C(C)C)C3)cc(-c2ccc(C(=O)O)cc2)n1` [CLESACOSTAT], in [5], the inhibition in vivo at 10 mg/kg was 100%. The inhibition in vivo at 300 mg/kg in series [6] amounted to 33%. For the same compound, in series [7], the “Cp(f)” value was 119.4 nM. The Activity result in the series on TK6 is on record as “Non-Toxic”; in series [8] it was “Non-Toxic”; at Cytochrome P450 1A2, “Not Active”. Further, the values for the negative-log IC50 (pIC50) (in [9]; at Acetyl-CoA carboxylase 1) were less than 4.70 and 7.91, respectively. In series [10], the solubility thermodynamic at 24 h came out at 234 µM (≈ 118 µg/mL). The same compound returned an area under the curve AUC(0-t) in series [11] of 14000 ng·h/mL. For the same compound, the results for the concentration at 6 h in series [12] and in series [13] were 24600 ng/mL and 314 ng/mL, respectively. In [14], this compound gave a free fraction (fraction unbound) of 0.15. Also, the uptake ratio at up to 3 µM at OATP1B1 [15] was determined as 3.5.
